Source: ChEMBL document CHEMBL4715912, “Discovery of a novel series of indolinylpyrimidine-based GPR119 agonists: Elimination of ether-a-go-go-related gene liability using a hydrogen bond acceptor-focused approach” (Bioorg Med Chem, 2021)

Tests used:
[1] = Partition coefficient, logD between 1-octanol and pH 7.4 aqueous buffer by chromatographic analysis; assay type: physicochemical; conditions: 1-octanol/pH 7.4 aqueous buffer
Summary of the method: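 LogD at pH 7.4, octanol/aqueous buffer partition, estimated by a chromatographic method adapted from a published procedure.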

[2] = target: T1, hERG (KCNH2) (Homo sapiens, UniProt Q12809); test: (§1) Inhibition of human ERG expressed in CHO cells at 10 uM incubated for 5 mins by patch-clamp assay relative to control; assay type: cell-based; conditions: CHO cells expressing human ERG
T1 sequence (Q12809 whole entry): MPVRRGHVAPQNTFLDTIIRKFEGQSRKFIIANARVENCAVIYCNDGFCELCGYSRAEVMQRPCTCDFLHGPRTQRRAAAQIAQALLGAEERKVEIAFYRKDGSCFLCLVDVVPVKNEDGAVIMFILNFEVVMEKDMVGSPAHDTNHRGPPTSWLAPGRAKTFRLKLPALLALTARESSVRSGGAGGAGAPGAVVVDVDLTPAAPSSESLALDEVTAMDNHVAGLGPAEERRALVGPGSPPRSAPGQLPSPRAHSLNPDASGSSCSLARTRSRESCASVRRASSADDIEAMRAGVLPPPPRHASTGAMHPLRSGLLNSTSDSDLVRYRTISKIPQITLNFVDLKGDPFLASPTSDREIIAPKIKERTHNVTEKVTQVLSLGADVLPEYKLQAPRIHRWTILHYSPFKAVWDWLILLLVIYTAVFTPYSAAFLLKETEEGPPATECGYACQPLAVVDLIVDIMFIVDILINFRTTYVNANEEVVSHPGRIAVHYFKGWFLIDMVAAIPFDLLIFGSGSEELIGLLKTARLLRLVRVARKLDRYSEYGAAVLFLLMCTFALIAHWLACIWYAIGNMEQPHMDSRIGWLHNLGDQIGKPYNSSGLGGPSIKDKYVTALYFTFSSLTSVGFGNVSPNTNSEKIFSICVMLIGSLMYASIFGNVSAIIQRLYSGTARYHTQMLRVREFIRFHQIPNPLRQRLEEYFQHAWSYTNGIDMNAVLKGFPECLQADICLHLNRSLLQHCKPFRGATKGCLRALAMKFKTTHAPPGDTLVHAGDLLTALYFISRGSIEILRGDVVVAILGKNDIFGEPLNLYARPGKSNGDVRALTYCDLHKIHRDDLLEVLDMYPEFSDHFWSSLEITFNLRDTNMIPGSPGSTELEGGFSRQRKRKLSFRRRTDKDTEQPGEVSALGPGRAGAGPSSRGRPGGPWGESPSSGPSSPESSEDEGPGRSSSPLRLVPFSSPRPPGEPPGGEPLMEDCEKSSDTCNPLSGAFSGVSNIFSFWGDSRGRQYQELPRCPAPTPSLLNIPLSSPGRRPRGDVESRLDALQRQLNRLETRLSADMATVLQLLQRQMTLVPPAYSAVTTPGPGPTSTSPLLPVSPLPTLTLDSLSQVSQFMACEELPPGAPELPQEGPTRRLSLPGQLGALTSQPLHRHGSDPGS
Summary of the method: (§2)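 hERG-expressing CHO cells grown at 32 °C, recorded by population patch clamp after amphotericin B perforation; PBS with Ca/Mg outside, KCl/EGTA/HEPES pH 7.3 inside. Holding −80 mV, step to 40 mV 2 s, then −50 mV 2 s; peak tail current before and after 5 min compound exposure. Percent inhibition = 100 − post/pre × 100; mean ± SD, n = 4.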

[3] = target: T2, Glucose-dependent insulinotropic receptor (Homo sapiens, UniProt Q8TDV5); test: Agonist activity at human GPR119 expressed in CHO cells co-expressing cyclic AMP response element incubated for 2 hrs by steady-glo luciferase assay; assay type: cell-based
T2 sequence (Q8TDV5 whole entry): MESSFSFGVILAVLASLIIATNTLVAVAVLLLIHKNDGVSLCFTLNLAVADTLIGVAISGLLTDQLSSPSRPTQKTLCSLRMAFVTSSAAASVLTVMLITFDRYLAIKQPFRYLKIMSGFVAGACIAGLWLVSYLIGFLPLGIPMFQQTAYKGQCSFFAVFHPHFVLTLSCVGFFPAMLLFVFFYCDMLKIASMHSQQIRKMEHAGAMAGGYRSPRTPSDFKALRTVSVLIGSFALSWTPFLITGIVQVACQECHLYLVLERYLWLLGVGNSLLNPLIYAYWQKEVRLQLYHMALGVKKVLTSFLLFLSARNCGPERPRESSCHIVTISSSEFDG
Summary of the method: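 CHO cells stably expressing human GPR119, seeded at 10,000 cells/well in MEM α with 500 µg/mL Geneticin overnight, then exposed to graded compound concentrations in MEM α/20 mmol/L HEPES/0.1% BSA for 2 h. cAMP-driven luciferase read with Steady-Glo. Response normalized between vehicle and a 10 µM reference agonist; EC50 as mean of n = 2.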

[4] = Intrinsic clearance in rat liver microsomes at 1 uM measured after 15 to 30 mins in presence of NADPH generating system by LC/MS/MS analysis; assay type: ADME, Microsome; conditions: time 15-30 min, read-out: CLH
Summary of the method: (§3)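 Human or rat liver microsomes at 0.2 mg/mL protein in 50 mM potassium phosphate pH 7.4 with 1 µM compound; reaction started with NADPH-generating system (5 mM MgCl2, 5 mM glucose-6-phosphate, 0.5 mM β-NADP+, 1.5 units/mL G6PDH). Stopped with acetonitrile at 15 and 30 min, parent by LC/MS/MS; rate from concentration–time slope, expressed as µL/min/mg.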

[5] = Intrinsic clearance in human liver microsomes at 1 uM measured after 15 to 30 mins in presence of NADPH generating system by LC/MS/MS analysis; assay type: ADME, Microsome; conditions: time 15-30 min, read-out: CLH; summary of the method: as §3
[6] = target: Voltage-gated inwardly rectifying potassium channel KCNH2 (Homo sapiens, UniProt Q12809); test: as §1; assay type: cell-based; conditions: cho, 5 min, 10 µM; summary of the method: as §2
Voltage-gated inwardly rectifying potassium channel KCNH2, sequence (Q12809 whole entry): as the sequence (Q12809 whole entry) above

[7] = Total clearance in rat at 0.1 mg/kg, iv by LC/MS/MS analysis; assay type: ADME, organism-based; conditions: in vivo
Summary of the method: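 Cassette intravenous dosing at 0.1 mg/kg to non-fasted animals. Plasma taken from blood samples, deproteinized and centrifuged, and compound levels in supernatant quantified by LC/MS/MS.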

[8] = target: T1, hERG (KCNH2); test: Inhibition of human ERG expressed in CHO cells at 30 uM incubated for 5 mins by patch-clamp assay relative to control; assay type: cell-based; conditions: CHO cells expressing human ERG; summary of the method: as §2

SMILES | logD [1] | EC50 [3] [nM] | microsomal CLint at 1 µM [4] [µL/min/mg] | microsomal CLint at 1 µM [5] [µL/min/mg] | clearance [7] [mL/min/kg] | inhibition at 5 min, 10 µM [2] [%] | inhibition (INH) [6] [%] | inhibition at 5 min, 30 µM [8] [%]
CC(C)SC(=O)N1CCC(Oc2cc(N3CCc4cc([S+]([O-])CCO)ccc43)ncn2)CC1 (stereo in doubt; form 1) | – | 57 | – | – | – | – | 44 | –
CC(=O)N(C)c1ccc2c(c1)CCN2c1cc(OC2CCN(c3nc(C(C)C)no3)CC2)ncn1 | 3.7 | 75 | 17 | 173 | – | 66 | – | 108
CC(C)c1noc(N2CCC(Oc3cc(N4CCc5cc(S(C)(=O)=O)ccc54)ncn3)CC2)n1 | – | – | – | 69 | 3.83 | 106 | – | –
CC(C)c1noc(N2CCC(Oc3cc(N4CCc5cc(N6CCC(O)CC6=O)ccc54)ncn3)CC2)n1 (racemic) | 2.8 | 89 | 13 | 4 | – | 18 | – | –
CC(C)c1noc(N2CCC(Oc3cc(N4CCc5cc(C6CCCCC6=O)ccc54)ncn3)CC2)n1 (racemic) | 4.7 | 48 | 141 | 78 | – | 13 | – | –
CC(C)SC(=O)N1CCC(Oc2cc(N3CCc4ccccc43)ncn2)CC1 | 5.3 | > 10000 | – | – | – | 14 | – | 16
CC(C)c1noc(N2CCC(Oc3cc(N4CCc5cc(N6CC(O)CCC6=O)ccc54)ncn3)CC2)n1 (racemic) | 2.6 | 90 | 7 | 1 | – | 18 | – | –
CC(C)OC(=O)N1CCC(Oc2cc(N3CCc4cc(S(C)(=O)=O)ccc43)ncn2)CC1 | – | – | – | – | – | 84 | – | –
CCc1cnc(N2CCC(C(C)COC(=O)N3CCc4cc(S(C)(=O)=O)cc(F)c43)CC2)nc1 (centres undefined) | – | – | 365 | 329 | 47.7 | 75 | – | –

Further lines, with some results ahead:

logD [1] | EC50 [3] [nM] | microsomal CLint at 1 µM [4] [µL/min/mg] | microsomal CLint at 1 µM [5] [µL/min/mg] | clearance [7] [mL/min/kg] | SMILES | inhibition at 5 min, 10 µM [2] [%] | inhibition (INH) [6] [%] | inhibition at 5 min, 30 µM [8] [%]
2.7 | 48 | – | – | – | CC(C)c1noc(N2CCC(Oc3cc(N4CCc5cc([S+]([O-])CCO)ccc54)ncn3)CC2)n1 (racemic) | 107 | – | –
3.2 | 9.7 | 1 | 18 | – | CC(C)c1noc(N2CCC(Oc3cc(N4CCc5cc(N6CCCS6(=O)=O)ccc54)ncn3)CC2)n1 | 19 | – | –
3.3 | 17 | 4 | – | – | CC(C)c1noc(N2CCC(Oc3cc(N4CCc5cc(N6CCCC(O)C6=O)ccc54)ncn3)CC2)n1 (racemic) | 20 | – | –
3.3 | 25 | – | – | 6.25 | CC(C)c1noc(N2CCC(Oc3cc(N4CCc5cc(N6CCC[C@@H](O)C6=O)ccc54)ncn3)CC2)n1 | 23 | – | –
2.7 | 36 | 98 | – | – | CC(C)c1noc(N2CCC(Oc3cc(N4CCc5cc(N6CCNCC6=O)ccc54)ncn3)CC2)n1 | 15 | – | –
3.7 | 33 | 138 | – | – | CC(C)c1noc(N2CCC(Oc3cc(N4CCc5cc(N6CCCC6=O)ccc54)ncn3)CC2)n1 | 20 | – | –
3.1 | 15 | 46 | 27 | – | CC(C)c1noc(N2CCC(Oc3cc(N4CCc5cc(N6CCOCC6=O)ccc54)ncn3)CC2)n1 | 54 | – | –
3.8 | 17 | 13 | – | – | CC(C)c1noc(N2CCC(Oc3cc(N4CCc5cc(N6CCCCC6=O)ccc54)ncn3)CC2)n1 | 31 | – | –
3.2 | 24 | 21 | 79 | – | CC(C)c1noc(N2CCC(Oc3cc(N4CCc5cc(N6CCCNS6(=O)=O)ccc54)ncn3)CC2)n1 | 20 | – | –
– | 14 | – | – | – | CC(C)SC(=O)N1CCC(Oc2cc(N3CCc4cc([S+]([O-])CCO)ccc43)ncn2)CC1 (racemic) | – | 95 | –
3.3 | 9.7 | – | – | – | CC(C)SC(=O)N1CCC(Oc2cc(N3CCc4cc([S+]([O-])CCO)ccc43)ncn2)CC1 (stereo in doubt; form 2) | – | 101 | –
2.7 | 41 | – | – | – | CC(C)c1noc(N2CCC(Oc3cc(N4CCc5cc(S(=O)(=O)CCO)ccc54)ncn3)CC2)n1 | 102 | – | –
3.6 | 3.2 | – | – | – | CC(C)SC(=O)N1CCC(Oc2cc(N3CCc4cc(S(C)(=O)=O)ccc43)ncn2)CC1 | 89 | – | –
